Published values of several laboratories.
Lines come from different studies, so protocols differ.
Target: Activin receptor type-1 (ACVR1, Homo sapiens, UniProt Q04771)
One construct used (Q04771 1-509): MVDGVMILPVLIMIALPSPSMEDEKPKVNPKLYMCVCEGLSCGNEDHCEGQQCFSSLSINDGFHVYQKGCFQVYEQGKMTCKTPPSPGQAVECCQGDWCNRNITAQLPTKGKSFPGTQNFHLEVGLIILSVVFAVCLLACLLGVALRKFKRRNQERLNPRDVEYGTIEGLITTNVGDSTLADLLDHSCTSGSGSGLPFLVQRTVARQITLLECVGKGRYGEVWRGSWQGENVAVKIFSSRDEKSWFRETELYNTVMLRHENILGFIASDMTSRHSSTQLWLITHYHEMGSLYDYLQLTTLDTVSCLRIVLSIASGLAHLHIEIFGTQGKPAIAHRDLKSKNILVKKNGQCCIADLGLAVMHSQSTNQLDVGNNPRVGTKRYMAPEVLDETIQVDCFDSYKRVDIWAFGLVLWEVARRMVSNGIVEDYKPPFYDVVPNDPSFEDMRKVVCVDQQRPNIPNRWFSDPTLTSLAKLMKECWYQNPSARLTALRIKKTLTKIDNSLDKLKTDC

| SMILES | assay | setting | quantity | value |
| --- | --- | --- | --- | --- |
| CC(C)CC(=O)N1CCc2nc(-c3ccc(Br)cc3)nc(N(C)Cc3ccccc3)c2C1 | cell-free assay, competition with immobilised ligand | 0.1 µM | remaining binding | 100% |
| O=C(Nc1cnn(-c2csc(C(=O)NC3COC3)c2)c1)Nc1c(F)cccc1Cl | enzyme activity, inhibitor | 5 µM | remaining activity | 95.7% |
| CC(C)(O)[C@H]1CC[C@H](Nc2ccc3ncc(-c4cccc(C(F)(F)F)c4)n3n2)CC1 | enzyme activity, inhibitor | 1 µM | remaining activity | 28.2% |
| Cn1c2c(c3ccc(Cl)c(Cl)c31)C(C#N)C1(CCNCC1)NC2=O (racemic) | thermal stability, DSF | 10 µM | ΔTm | -0.1 °C |
| CC(C)(C)c1nc2c(s1)c1nc(N)ncc1c1ccc(NS(=O)(=O)c3c(F)cccc3F)c(F)c12 | enzyme activity, inhibitor, radiometric | 1 µM | remaining activity | 79% |
| CN([C@@H]1CCc2c(CC(=O)O)c3ccccc3n2C1)S(=O)(=O)c1ccc(F)cc1 | cell-free assay, competition with immobilised ligand | 1 µM | remaining binding | 100% |
| C#Cc1cccc(Nc2ncnc3cc(OCCOC)c(OCCOC)cc23)c1 | cell-free assay | 0.5 µM | remaining signal | 101% |
| Nc1cnc(N2CCc3cc(S(=O)(=O)Nc4c(F)cc(Cl)cc4F)cc(N4CCCC4=O)c32)nc1 | cell-free assay, competition with immobilised ligand | 1 µM | remaining binding | 100% |
| O=C1Nc2ccc(Cl)cc2C1=Cc1cc(Cl)c(O)c(Cl)c1 | cell-free assay | 0.5 µM | remaining signal | 130% |
| Cc1ccc(NC(=O)c2ccc(C)c(C(F)(F)F)c2)cc1C#Cc1nn(C2CCC(O)CC2)c2ncnc(N)c12 (centres unmarked) | cell-free assay | 10 µM | remaining signal | 77% |
| Cc1ccc(C(=O)Nc2ccc(CN3CCN(C)CC3)c(C(F)(F)F)c2)cc1C#Cc1cnc2cccnn12 | cell-free assay | 23.5 nM | remaining signal | 100% |
| O=C1NC(=O)c2cc(Nc3ccc(F)cc3)c(Nc3ccc(F)cc3)cc21 | cell-free assay | 0.5 µM | remaining signal | 92.3% |
| CC1=C(C#N)C(c2ccc3c(c2)c(NC(=O)c2ccccc2C)nn3C)C(C#N)=C(C)N1 | cell-free assay, competition with immobilised ligand | 1 µM | remaining binding | 99% |
| CN1CC(Oc2cnc(C#N)cc2-c2ccn3nc(NC(=O)C4CC4)cc3c2)C1 | enzyme activity, inhibitor | 1 µM | inhibition | -8% |
| CCN1CCC2(CC1)NC(=O)c1c(c3ccc(Cl)c(Cl)c3n1C)C2C#N (racemic) | thermal stability, DSF | 10 µM | ΔTm | -0.1 °C |
| COc1cc(-c2cn(C3CCc4ccccc4N(CC(F)(F)F)C3=O)nn2)ccc1-n1ccc(C)n1 (centres unmarked) | cell-free assay, competition with immobilised ligand | 1 µM | remaining binding | 100% |
| Cn1c2c(Cl)c(Cl)ccc2c2cc(N)[nH]c(=O)c21 | thermal stability, DSF | 10 µM | ΔTm | 3.2 °C |
| O=C(O)[C@H]1[C@H](Cn2nnc3ccccc3c2=O)CC[C@@H]1C(=O)c1ccc(OCCC2CCOCC2)cc1 | cell-free assay, competition with immobilised ligand | 1 µM | remaining binding | 100% |
| Cc1cnc(NC2CCOCC2)nc1-n1cnc(C(=O)NC(CN)c2cc(F)cc(Cl)c2)c1 (centres unmarked) | enzyme activity, inhibitor, radiometric | 1 µM | remaining activity | 96% |
| Cn1c2c(c3ccc(Cl)c(Cl)c31)C(C#N)C(C)(C)NC2=O (centres unmarked) | thermal stability, DSF | 10 µM | ΔTm | 1.1 °C |
